In brackets after ≈: the same amount, converted by molar mass. Activity calls are given as the source filed them. No cut-off for these calls is given here.
What was measured:
Mus musculus [1] = assay: Anticonvulsant activity against subcutaneous pentylenetetrazole-induced seizures in mouse at <=100 mg/kg, ip; type: functional, organism-based
Mus musculus [2] = assay: Anticonvulsant activity against maximal electroshock-induced seizures in mouse at <=100 mg/kg, ip; type: functional, organism-based
Mus musculus [3] = assay: Anticonvulsant activity against maximal electroshock-induced seizures in mouse at 300 mg/kg, ip; type: functional, organism-based; parameters: dose 300 mg/kg
Mus musculus [4] = assay: Anticonvulsant activity against subcutaneous pentylenetetrazole-induced seizures in mouse at 300 mg/kg, ip; type: functional, organism-based; parameters: dose 300 mg/kg
Staphylococcus aureus [5] = assay: Antibacterial activity against Staphylococcus aureus ATCC 25923 after 18 hrs by NCCLS M7-A4 method; type: functional, organism-based
Method in brief: (§1)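 Agar dilution on Mueller–Hinton agar, following NCCLS (now CLSI) guidance. Test compounds were dissolved in 80% DMSO in water and tested at 0.12 to 16. Plates were incubated at 35 °C for 18 h. The MIC was the lowest concentration giving complete growth inhibition.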

Staphylococcus aureus [6] = assay: Antibacterial activity against methicillin-susceptible Staphylococcus aureus clinical isolate after 18 hrs by NCCLS M7-A4 method; type: functional
Method in brief: (§2)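 Test compounds dissolved in 80% DMSO in water. Clinical isolates came from a MRSA reference laboratory culture collection. Final inoculum 10^7 CFU/ml, incubated 35 °C for 18 h. MIC taken as the lowest concentration completely inhibiting growth. Reference strains S. aureus ATCC 25923, S. epidermidis ATCC 12228 and E. faecalis ATCC 29212 served as test controls.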

[7] = test system: Staphylococcus epidermidis; assay: Antibacterial activity against Staphylococcus epidermidis ATCC 12228 after 18 hrs by NCCLS M7-A4 method; type: functional, organism-based; method in brief: as §1
Enterococcus faecalis = assay: Antibacterial activity against Enterococcus faecalis ATCC 29212 after 18 hrs by NCCLS M7-A4 method; type: functional, organism-based; method in brief: as §1
Streptococcus pneumoniae = assay: Antibacterial activity against Streptococcus pneumoniae clinical isolate after 18 hrs by NCCLS M7-A4 method; type: functional
Method in brief: (§3)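 Agar dilution on Mueller–Hinton agar with 5% sheep blood, per NCCLS/CLSI. Compounds were dissolved in 80% DMSO in water and tested over 0.12–16. Incubation was 35 °C for 18 h. MIC was read as the lowest concentration completely inhibiting growth. Line 4 used clinical isolates (n = 7 for H. influenzae).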

Escherichia coli = assay: Antibacterial activity against Escherichia coli ATCC 25922 after 18 hrs by NCCLS M7-A4 method; type: functional, organism-based
Method in brief: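 Reference E. coli strain tested by NCCLS/CLSI agar dilution. Compounds were in 80% DMSO in water over a 0.12–16 dilution range, incubated at 35 °C for 18 h.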

Haemophilus influenzae [8] = assay: Antibacterial activity against Haemophilus influenzae clinical isolate after 18 hrs by NCCLS M7-A4 method; type: functional; method in brief: as §3
Staphylococcus [9] = assay: Antibacterial activity against methicillin-sensitive coagulase-negative Staphylococcus clinical isolate after 18 hrs by NCCLS M7-A4 method; type: functional; method in brief: as §2
Haemophilus influenzae [10] = assay: Antibacterial activity against Haemophilus influenzae ATCC 49247 after 18 hrs by NCCLS M7-A4 method; type: functional, organism-based; method in brief: as §3
Enterococcus [11] = assay: Antibacterial activity against vancomycin-sensitive Enterococcus clinical isolate after 18 hrs by NCCLS M7-A4 method; type: functional; method in brief: as §2
Staphylococcus [12] = assay: Antibacterial activity against methicillin-resistant coagulase-negative Staphylococcus clinical isolate after 18 hrs by NCCLS M7-A4 method; type: functional; method in brief: as §2
Enterococcus [13] = assay: Antibacterial activity against vancomycin-resistant Enterococcus clinical isolate after 18 hrs by NCCLS M7-A4 method; type: functional; method in brief: as §2
Mus musculus [14] = assay: Anticonvulsant activity against maximal electroshock-induced seizures in mouse at >100 to 300 mg/kg, ip; type: functional, organism-based; parameters: dose 300 mg/kg
Staphylococcus aureus [15] = assay: Antibacterial activity against methicillin-resistant Staphylococcus aureus clinical isolate after 18 hrs by NCCLS M7-A4 method; type: functional; method in brief: as §2
Mus musculus [16] = assay: Anticonvulsant activity against subcutaneous pentylenetetrazole-induced seizures in mouse at >100 to 300 mg/kg, ip; type: functional, organism-based; parameters: dose 300 mg/kg

CCOC(=O)C1C(=O)C=C(Nc2ccc(Br)cc2)CC1C (centres undefined)
Activity (Mus musculus [1]): Active | Activity (Mus musculus [2]): Active

COC(=O)C1C(=O)C=C(Nc2ccc(N3CCN(C(=O)OC(C)(C)C)CC3)c(F)c2)CC1C (centres undefined)
Activity (Mus musculus [3]): inactive | Activity (Mus musculus [4]): inactive

CCOC(=O)C1C(=O)C=C(NCCc2ccccc2)CC1C (centres undefined)
Activity (Mus musculus [2]): Active

CCOC(=O)C1C(=O)C=C(NC[C@H]2CN(c3ccc(N4CCOCC4)c(F)c3)C(=O)O2)CC1C (some centres undefined)
Activity (Staphylococcus aureus [5]): inactive | MIC (Staphylococcus aureus [6]): > 16 µg/mL | Activity [7]: inactive | Activity (Enterococcus faecalis): inactive | Activity (Mus musculus [3]): inactive | MIC (Streptococcus pneumoniae): > 16 µg/mL | Activity (Escherichia coli): inactive | MIC (Haemophilus influenzae [8]): > 16 µg/mL | Activity (Mus musculus [4]): inactive | MIC (Staphylococcus [9]): > 16 µg/mL | Activity (Haemophilus influenzae [10]): inactive | MIC (Enterococcus [11]): > 16 µg/mL

CN[C@H](CC(C)C)C(=O)N[C@H]1C(=O)N[C@@H](CC(N)=O)C(=O)N[C@H]2C(=O)N[C@H]3C(=O)N[C@H](C(=O)N[C@H](C(=O)O)c4cc(O)cc(O)c4-c4cc3ccc4O)[C@H](O)c3ccc(c(Cl)c3)Oc3cc2cc(c3O[C@@H]2O[C@H](CO)[C@@H](O)[C@H](O)[C@H]2O[C@H]2C[C@](C)(N)[C@H](O)[C@H](C)O2)Oc2ccc(cc2Cl)[C@H]1O [VANCOMYCIN]
Activity (Staphylococcus aureus [5]): inactive | Activity [7]: inactive | MIC (Staphylococcus [12]): 2 µg/mL (≈ 1.38 µM) | Activity (Enterococcus faecalis): inactive | MIC (Streptococcus pneumoniae): 0.25 µg/mL (≈ 0.173 µM) | Activity (Escherichia coli): inactive | MIC (Haemophilus influenzae [8]): > 32 µg/mL | MIC (Enterococcus [13]): 8 µg/mL (≈ 5.52 µM) | MIC (Staphylococcus [9]): 1 µg/mL (≈ 0.69 µM) | Activity (Haemophilus influenzae [10]): inactive | MIC (Enterococcus [11]): 1 µg/mL (≈ 0.69 µM)

CCOC(=O)C1C(=O)C=C(Nc2ccc(F)cc2)CC1c1ccccc1 (centres undefined)
Activity (Mus musculus [3]): inactive | Activity (Mus musculus [4]): inactive

CCOC(=O)C1C(=O)C=C(Nc2ccc(Cl)cc2)CC1c1ccccc1 (centres undefined)
Activity (Mus musculus [14]): Active

CCOC(=O)C1C(=O)C=C(N2CCN(c3ccc([N+](=O)[O-])cc3F)CC2)CC1c1ccccc1 (centres undefined)
Activity (Mus musculus [3]): inactive | Activity (Mus musculus [4]): inactive

O=C1O[C@@H](Cn2ccnn2)CN1c1ccc(N2CCOCC2)c(F)c1
Activity (Staphylococcus aureus [5]): inactive | MIC (Staphylococcus aureus [6]): 0.5 µg/mL (≈ 1.44 µM) | Activity [7]: inactive | MIC (Staphylococcus [12]): 0.5 µg/mL (≈ 1.44 µM) | Activity (Enterococcus faecalis): inactive | MIC (Streptococcus pneumoniae): 0.5 µg/mL (≈ 1.44 µM) | Activity (Escherichia coli): inactive | MIC (Haemophilus influenzae [8]): 32 µg/mL (≈ 92.1 µM) | MIC (Enterococcus [13]): 0.5 µg/mL (≈ 1.44 µM) | MIC (Staphylococcus aureus [15]): 0.5 µg/mL (≈ 1.44 µM) | MIC (Staphylococcus [9]): 1 µg/mL (≈ 2.88 µM) | Activity (Haemophilus influenzae [10]): inactive | MIC (Enterococcus [11]): 0.5 µg/mL (≈ 1.44 µM)

CCOC(=O)C1C(=O)C=C(Nc2cccc(Cl)c2)CC1C (centres undefined)
Activity (Mus musculus [1]): Active | Activity (Mus musculus [2]): Active

COC(=O)C1C(=O)C=C(NCCc2ccccc2)CC1c1ccccc1 (centres undefined)
Activity (Mus musculus [3]): inactive | Activity (Mus musculus [4]): inactive

CCOC(=O)C1C(=O)C=C(Nc2ccccc2)CC1c1ccccc1 (centres undefined)
Activity (Mus musculus [3]): inactive | Activity (Mus musculus [4]): inactive

COC(=O)C1C(=O)C=C(Nc2ccc(N3CCOCC3)c(F)c2)CC1C (centres undefined)
Activity (Mus musculus [3]): inactive | Activity (Mus musculus [4]): inactive

CCOC(=O)C1C(=O)C=C(N2CCOCC2)CC1C (centres undefined)
Activity (Mus musculus [16]): Active

COC(=O)C1C(=O)C=C(NCCCc2ccccc2)CC1c1ccccc1 (centres undefined)
Activity (Mus musculus [3]): inactive | Activity (Mus musculus [4]): inactive

CCOC(=O)C1C(=O)C=C(NCCc2ccccc2)CC1c1ccccc1 (centres undefined)
Activity (Mus musculus [3]): inactive | Activity (Mus musculus [4]): inactive

CCOC(=O)C1C(=O)C=C(Nc2ccc(N3CCOCC3)c(F)c2)CC1C (centres undefined)
Activity (Staphylococcus aureus [5]): inactive | MIC (Staphylococcus aureus [6]): > 16 µg/mL | Activity [7]: inactive | Activity (Enterococcus faecalis): inactive | Activity (Mus musculus [3]): inactive | MIC (Streptococcus pneumoniae): > 16 µg/mL | Activity (Escherichia coli): inactive | MIC (Haemophilus influenzae [8]): > 16 µg/mL | Activity (Mus musculus [4]): inactive | MIC (Staphylococcus [9]): > 16 µg/mL | Activity (Haemophilus influenzae [10]): inactive | MIC (Enterococcus [11]): > 16 µg/mL

CCN(CC)C1=CC(=O)C(C(=O)OC)C(c2ccccc2)C1 (centres undefined)
Activity (Mus musculus [3]): inactive | Activity (Mus musculus [4]): inactive

CCOC(=O)C1C(=O)C=C(NCCCc2ccccc2)CC1c1ccccc1 (centres undefined)
Activity (Mus musculus [3]): inactive | Activity (Mus musculus [4]): inactive

COC(=O)C1C(=O)C=C(NC[C@H]2CN(c3ccc(N4CCOCC4)c(F)c3)C(=O)O2)CC1c1ccccc1 (some centres undefined)
Activity (Staphylococcus aureus [5]): inactive | MIC (Staphylococcus aureus [6]): > 16 µg/mL | Activity [7]: inactive | Activity (Enterococcus faecalis): inactive | Activity (Mus musculus [3]): inactive | MIC (Streptococcus pneumoniae): > 16 µg/mL | Activity (Escherichia coli): inactive | MIC (Haemophilus influenzae [8]): > 16 µg/mL | Activity (Mus musculus [4]): inactive | MIC (Staphylococcus [9]): > 16 µg/mL | Activity (Haemophilus influenzae [10]): inactive | MIC (Enterococcus [11]): > 16 µg/mL

CCOC(=O)C1C(=O)C=C(Nc2ccc(F)cc2)CC1C (centres undefined)
Activity (Mus musculus [1]): Active | Activity (Mus musculus [2]): Active
